# Source: PubChem
# An excerpt weighted towards active compounds, which were near 0.97% of everything screened.
# MDM2 E3 inh: blocks human Mdm2 ubiquitin ligase activity; signal enhancement, % at 5 µM; 0.11% of 210,000 active; Q00987; cell-based MDM2 ubiquitination luciferase reporter, 2 h; 0 = plate control, 100 = twice control, blank-subtracted;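 active = signal enhancement of 30% or more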;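 note: luminescence tracks abundance of the self-degrading MDM2-luciferase fusion protein; higher signal means inhibition of MDM2 E3 ligase activity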
# Target sequence (Q00987 whole entry, looked up, the tested form may be a part): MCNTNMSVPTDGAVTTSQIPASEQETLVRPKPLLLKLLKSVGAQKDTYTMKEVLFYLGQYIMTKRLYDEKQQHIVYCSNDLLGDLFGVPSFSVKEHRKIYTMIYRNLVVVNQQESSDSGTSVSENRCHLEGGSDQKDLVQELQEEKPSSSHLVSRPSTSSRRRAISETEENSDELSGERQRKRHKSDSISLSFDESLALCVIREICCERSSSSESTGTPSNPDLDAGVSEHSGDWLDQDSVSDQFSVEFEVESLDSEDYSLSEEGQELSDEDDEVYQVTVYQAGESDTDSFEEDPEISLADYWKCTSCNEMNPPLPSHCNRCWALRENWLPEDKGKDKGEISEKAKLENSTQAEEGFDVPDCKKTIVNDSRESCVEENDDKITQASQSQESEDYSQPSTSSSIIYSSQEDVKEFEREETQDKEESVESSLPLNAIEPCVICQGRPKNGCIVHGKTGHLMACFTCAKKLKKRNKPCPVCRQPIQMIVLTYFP
#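 Test system: stable mammalian line carrying autodegrading MDM2–luciferase fusion reporter; quantity: 2000 cells in each well; times: 4 h cell settling then 2 h compound exposure, 37 °C; detection: luminescence with SteadyLite reagent, 15 min at room temperature; evaluation: percent signal gain over controls, blank-subtracted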
# zVAD death inh: blocks zVAD induced death of L929 cells | L929 zVAD necroptosis rescue, ATP luminescence, 24 h; with zVAD 60 µM | viability rescue, % at 10 µM | 0.38% of 220,000 active | AID 1377;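 active = activation, scaled between plate controls, above about 75%, limit read from the data; inactive = activation under that limit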;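 note: 0% = zVAD with DMSO and 100% = DMSO alone without zVAD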
# Beta2AR agonist: agonists of human beta-2 adrenergic receptor inducing internalization | 0.43% of 340,000 active | response, % (no concentration beside the values) | Am2.2-beta2AR cells, FAP receptor internalization, flow cytometry;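 active = response above a set limit, near 3 SD of response in nonfluorescent compounds, cut at about 42% in these data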
# Dynein cargo inh: blocks dynein driven cargo transport along microtubules | 3617.4 mouse cells, GR-EGFP nuclear translocation imaging; test concentration mostly 20 µM; stimulated with dexamethasone, 1 µM; hits give low values | z-score, hits read low | 0.47% of 220,000 active;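 active = plate z-score of nuclear minus cytoplasmic receptor signal below a set negative limit, without overly bright fluorescence or cell loss, cut at about -3.5 in these data, passing the limit was not always enough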;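 note: z-score of nuclear minus cytoplasmic ring GR-EGFP intensity difference per well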
#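 Buffer or medium: tet-free, stripped-serum medium; Also added: dexamethasone, 1.0 µM final; Technique: high-content fluorescence imaging after fixation; Times: 48 h induction, 1 h compound, 30 min dex at 37 °C; Read-out: per-cell GR-EGFP intensity, nucleus versus surrounding cytoplasmic ring, well-averaged.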
# TNF necrop inh: TNF-alpha cell death inhibition in Jurkat FADD-/- cells. Jurkat FADD-/- TNF necroptosis rescue, ATP luminescence, 24 h; 0 = TNF only, 100 = no-TNF cells. activation (protection from cell death), % at 10 µM. 0.068% of 220,000 active. AID 463075;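 active = activation, meaning protection from cell death, of at least 50% relative to plate controls; inactive = activation below 50%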;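 note: necroptosis triggered by 40 ng/mL TNF-alpha added together with compound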
# B2AR ag CP1: agonists of human beta-2 adrenergic receptor | shares compounds with Beta2AR agonist | Am2.2-beta2AR cells, FAP surface receptor, flow cytometry; hits give low values | percent response (surface receptor), % at 10 µM | 25% of 1,100 active | AID 540358;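 active = surface receptor percent response at or below 58%, roughly 3 SD from nonfluorescent compounds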
# FAP fluor counter: counter-screen for beta-2AR agonists: fluorescence in Am2.2 cells; shares compounds with Beta2AR agonist; FAP fluorogen flow cytometry, fluorescence counterscreen; hits give low values; calls only at 10 µM; 1,100 tested, under 10 active; AID 588765;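 active = percent response below a set limit in fluorescence channel 1 and below 50% in channel 8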
# The depositor's hits bear a star; i = inactive; x = no result shown; ! = a repeat was not active.
SMILES,MDM2 E3 inh,zVAD death inh,Beta2AR agonist,Dynein cargo inh,TNF necrop inh,B2AR ag CP1,FAP fluor counter
Cc1ccc(SCC(=O)Nc2ccc(-c3nc4ccccc4[nH]3)cc2)cc1,0,1,107*,1,2,16*,i
CCOc1cccc(C(=O)Nc2ccc3oc(-c4cccnc4)nc3c2)c1,-14,1,7,0.58,-3,103,i
O=C(C1CCCO1)N1CCN(C(=S)Nc2cccc(F)c2)CC1 (stereo unspecified),x,x,5,x,x,x,x
O=C(COC(=O)c1ccc(OC(F)(F)F)cc1)Nc1ncccn1,x,x,0,x,x,x,x
Cc1ccc(CNC(=O)Nc2ccccc2)cc1,-17,0,7,-0.096,1,x,x
CN(C)/C=C(\C#N)S(=O)(=O)C(C)(C)C,-13,0,5,-1.4,2,x,x
O=C1CN(C(=O)COC(=O)c2cc(S(=O)(=O)N3CCOCC3)ccc2Cl)c2ccccc2N1,x,0,42*,-0.54,2,87,i
CCCCn1c(SCC(=O)N2c3ccccc3Sc3ccccc32)nc2c1c(=O)n(C)c(=O)n2C,x,0,19,0.038,-4,x,x
Cc1cccc(C)c1OCC(=O)N(Cc1ccco1)C1CCS(=O)(=O)C1 (stereo unspecified),x,x,4,x,x,x,x
CCn1c(SCC(=O)Nc2ccccc2Cl)nnc1C1CC1,x,x,1,x,x,x,x
O=C1COc2ccc(-c3csc(NCC4CCCO4)n3)cc2N1 (stereo unspecified),-5,54,-2,-0.29,-1,x,x
Cc1ccc(N(C)S(=O)(=O)c2cc(-c3cnc(C4CC4)o3)ccc2C)cc1,x,x,104*,x,x,1.5*,i
C#CCNC(=O)C1=C[C@@H](c2coc3ccccc3c2=O)[C@H](CCCO)[C@@H](OCC)O1,x,0,-10,-0.28,2,x,x
Cc1ccc(-c2nc(NC(=O)c3cc(C(C)(C)C)nn3C)sc2C)cc1Cl,-3,1,10,-0.18,-1,97,i
Cn1c(=S)c2[nH]c(SCCN3CCCC3)nc2n(C)c1=O,x,-1,-3,1.1,0,115,i
CN(Cc1ccccc1F)c1nc(-c2cccnc2)nc2ccccc12,x,x,80*,x,x,53*,i
CCc1ccc(Nc2nnc(SCn3nnc4ccccc4c3=O)s2)cc1,1,0,-4,-0.62,-1,x,x
C=CCn1c(CCNC(=O)c2cccs2)nnc1SCC(=O)c1ccc(Cl)cc1,-36,1,90*,-0.86,0,31*,i
CCCCC(=O)Nc1ccc(C(=O)N(CC)c2ccccc2C)cc1,-11,4,63*,1.3,0,74,i
COc1ccc(CNCCC(c2ccccc2)c2ccc3c(c2)OCO3)cc1 (stereo unspecified),-12,4,21,-0.45,-4,82,i
CCn1c2ccccc2c2cc(CNCc3ccc(OC)cc3OC)ccc21,-8,20,51*,-2.5,5,76,i
CCN1CCN(c2nc(N)c([N+](=O)[O-])c(Nc3ccc(C)cc3)n2)CC1,7,0,-8,-0.12,-2,x,x
CCc1ccc(CN(C)C(=O)c2cc(COc3ccc(-n4cncn4)cc3)on2)cc1,x,x,-5,x,x,x,x
Cn1nnnc1Sc1ncnc2scc(-c3cc4ccccc4o3)c12,x,x,53*,x,x,57*,i
NS(=O)(=O)c1cccc(NC(=O)c2cccc(N3C(=O)c4ccccc4C3=O)c2)c1,x,x,-7,x,x,108,i
SMILES,MDM2 E3 inh,zVAD death inh,Beta2AR agonist,Dynein cargo inh,TNF necrop inh,B2AR ag CP1,FAP fluor counter
C=CCn1c(=NC(=O)c2ccc(S(=O)(=O)N3CCCc4ccccc43)cc2)sc2cc(S(N)(=O)=O)ccc21,16,0,8,-0.6,0,x,x
N#CC1=C(N)C(C#N)(C#N)[C@H](c2ccncc2)[C@H]2CC3(CC=C12)OCCO3,-8,0,-5,-0.21,-4,x,x
Cc1ccc2nc(-c3ccccc3NC(=O)CCC(=O)O)c(=O)[nH]c2c1,x,x,5,x,x,x,x
N#C/C(=C\c1ccc(O)c(O)c1)C(=O)NCCCc1ccccc1,x,1,-5,0.31,-17,x,x
O=C(Nc1ccc(N2CCCC2)cc1)C(c1ccccc1)c1ccccc1,-7,0,-2,-0.39,2,x,x
OC(c1cc(-c2ccc(C(F)(F)F)cc2)nc(C(F)(F)F)c1)C1CCCCN1 (stereo unspecified),-6,-4,30,-3.5,-32,x,x
CC(=O)Nc1ccc2c(c1)n(C)c(=O)n2C,-24,0,4,0.78,0,x,x
Oc1ccc(C[C@@H]2CNCCN2CCc2cc(C(F)(F)F)cc(C(F)(F)F)c2)cc1,x,x,80*,x,x,93,i
O=C(OCc1nnc(-c2ccccc2)o1)c1ccc(CO)cc1,-10,1,-12,0.16,0,98,i
CC(COc1ccccc1)NC(C)C(O)c1ccc(O)cc1 (stereo unspecified),x,36,-3,0.19,5,116,i
O=C1C=C(NC2CCCC2)CC(c2ccccc2)C1 (stereo unspecified),17,3,2,-0.99,0,117,i
COc1ccc(-n2c(C)nc3cc(C(=O)N4CCOCC4)ccc32)cc1,x,0,-2,0.36,0,x,x
CC(C)=CCC(C)(C)C1OCCN1C(=O)c1ccccc1 (stereo unspecified),-13,0,62*,0.76,4,22*,i
COc1ccc(-c2noc(C3CCCN(C(=O)Nc4ccccc4)C3)n2)cc1 (stereo unspecified),2,0,4,1,5,x,x
Fc1ccc(Nc2nc(-c3ccncc3)nc3ccccc23)cc1F,-13,6,50*,-0.44,1,85,i
S=c1[nH]nc(-c2ccncc2)n1/N=C/C=C/c1ccccc1,-9,1,-1,0.052,2,x,x
CCOC(=O)c1cnc(-n2nc(C)cc2C)nc1NC,-7,0,-8,-0.59,0,105,i
Cc1ccc(Nc2c(-c3ccccn3)nc3cc(C)ccn23)cc1,5,43,76*,-1,-5,128,i
FC(F)(F)c1cccc(NC(=S)NCc2ccccc2)c1,-8,0,-5,-0.037,-4,x,x
CN(CC(=O)N1CCN(c2ccccn2)CC1)S(=O)(=O)c1ccc(Br)cc1,-10,0,107*,-0.66,0,27*,i
CC(=O)c1cccc(N=c2scc(-c3ccc(S(=O)(=O)N4CCOCC4)cc3)n2CCO)c1,-7,0,104*,0.53,-3,117,i
CN(C)C(CNC(=O)c1ccc(NC(=O)CC#N)cc1)c1ccccc1 (stereo unspecified),-13,0,47*,-0.18,0,97,i
